Data set [1] deals with T1, 5-hydroxytryptamine receptor 1A (Rattus norvegicus, UniProt P19327).
T1 sequence (P19327 whole entry): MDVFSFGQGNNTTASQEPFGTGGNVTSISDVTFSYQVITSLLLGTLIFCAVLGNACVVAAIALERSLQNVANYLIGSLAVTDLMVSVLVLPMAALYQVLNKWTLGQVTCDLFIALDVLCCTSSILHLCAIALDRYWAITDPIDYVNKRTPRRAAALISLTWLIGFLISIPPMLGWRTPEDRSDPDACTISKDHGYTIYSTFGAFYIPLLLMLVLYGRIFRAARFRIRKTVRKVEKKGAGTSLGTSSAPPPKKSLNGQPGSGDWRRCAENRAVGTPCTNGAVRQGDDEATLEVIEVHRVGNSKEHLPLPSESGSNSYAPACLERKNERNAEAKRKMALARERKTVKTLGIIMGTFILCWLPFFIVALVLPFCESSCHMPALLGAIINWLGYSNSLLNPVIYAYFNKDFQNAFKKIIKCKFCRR
Kind of data set: Inhibition activity against 5-hydroxytryptamine 1A receptor in rat hippocampus membranes using radio binding assays. Format: cell membranes, Membrane. The method in brief: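 Displacement of 0.5 nM [3H]8-OH-DPAT from 5-HT1A sites in rat hippocampal membranes, following a previously reported method. IC50 in nM, mean of at least 3 determinations ±SEM unless indicated otherwise.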

In data set [2] the target is Sodium-dependent serotonin transporter (Homo sapiens, UniProt P31645). Kind of data set: Inhibition of 5-hydroxytryptamine reuptake.
Sodium-dependent serotonin transporter, sequence (P31645 whole entry): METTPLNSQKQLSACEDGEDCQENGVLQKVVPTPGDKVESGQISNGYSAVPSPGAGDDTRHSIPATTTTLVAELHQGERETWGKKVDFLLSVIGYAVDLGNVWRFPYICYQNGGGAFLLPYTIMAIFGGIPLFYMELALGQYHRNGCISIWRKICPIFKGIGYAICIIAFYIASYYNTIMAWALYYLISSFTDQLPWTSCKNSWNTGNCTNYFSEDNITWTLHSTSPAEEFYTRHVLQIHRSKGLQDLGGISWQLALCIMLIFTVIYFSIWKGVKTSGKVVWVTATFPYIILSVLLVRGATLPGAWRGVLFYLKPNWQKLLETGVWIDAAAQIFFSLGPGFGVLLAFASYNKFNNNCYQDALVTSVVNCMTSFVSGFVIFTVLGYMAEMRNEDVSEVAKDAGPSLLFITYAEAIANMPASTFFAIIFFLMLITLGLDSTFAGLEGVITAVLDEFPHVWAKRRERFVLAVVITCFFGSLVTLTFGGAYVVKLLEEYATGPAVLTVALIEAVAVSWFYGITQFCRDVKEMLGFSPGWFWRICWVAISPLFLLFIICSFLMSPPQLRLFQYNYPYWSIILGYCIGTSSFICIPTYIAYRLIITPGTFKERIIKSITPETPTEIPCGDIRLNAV
Data set [3] can be described thus: Partition coefficient (logD7.4). The following applies: octanol/water, pH 7.4.
Data set [4] deals with Serotonin (5-HT) receptor (Homo sapiens) (UniProt P30939+P41595+Q13639+P28222+P46098+P08908+P28221+P28223+P28335+P28566+P34969+P50406+P47898+A5X5Y0+O95264+Q70Z44+Q8WXA8). Kind of data set: 5-hydroxytryptamine level in K+ induced 5-hydroxytryptamine release in guinea pig cortex. Format: functional, tissue-based. The following applies: Cavia porcellus, target entry is the homologue from another species. The method in brief: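 Guinea pig (male Dunkin-Hartley) cerebral cortex slices loaded with [3H]5-HT for 30 min, then superfused with oxygenated Krebs solution. Two 4-min 30 mM K+ pulses at 68 and 108 min (S1, S2). Sumatriptan 3 µM, alone or with test compound at 30 nM, 300 nM or 3 µM, given before and during S2. Tabulated value is at 300 nM, reported as % of control S2/S1 ratio; mean (SEM) of 3-4 determinations.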

Data set [5] deals with 5-hydroxytryptamine receptor 1B (Rattus norvegicus, UniProt P28564). Kind of data set: Inhibition affinity against 5-HT-1B receptor in rat frontal cortex using radio binding assay. The class given is tissue-based.
5-hydroxytryptamine receptor 1B, sequence (P28564 whole entry): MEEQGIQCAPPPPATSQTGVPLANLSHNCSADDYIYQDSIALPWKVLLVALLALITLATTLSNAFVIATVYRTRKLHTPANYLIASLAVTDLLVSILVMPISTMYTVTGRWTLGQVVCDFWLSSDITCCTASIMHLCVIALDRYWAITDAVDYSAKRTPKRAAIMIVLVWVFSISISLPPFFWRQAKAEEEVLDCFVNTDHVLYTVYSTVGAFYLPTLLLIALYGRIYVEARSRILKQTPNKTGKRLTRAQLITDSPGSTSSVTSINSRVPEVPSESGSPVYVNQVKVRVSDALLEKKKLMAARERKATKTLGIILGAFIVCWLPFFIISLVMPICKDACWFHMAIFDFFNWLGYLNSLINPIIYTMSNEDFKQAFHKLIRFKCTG
Data set [6] in a line: pA2 value for the effect in RSV model. The class given is functional. The essentials: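 Isolated rabbit saphenous vein segments were held in organ baths and given two cumulative sumatriptan concentration-response curves. The second curve was run after 60 min incubation with antagonist or vehicle. Apparent pA2 was derived from a single antagonist concentration in at least three preparations.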

A short description of data set [7]: Partition coefficient (logP). To be noted: octanol/water.

Molecules are shown by their SMILES.

What is called IC50 is the point on the concentration scale where inhibition reaches its midpoint. As a reminder, the logD is the decadic logarithm of the distribution of all forms, ionised or not, between an organic phase and buffer at a given pH. Higher therefore signals higher lipophilicity. What is called pA2 is a measure of antagonist potency on a negative log scale. In general, logP refers to the decadic logarithm of the partition coefficient of the neutral form, usually between octanol and water. A high value points to a more lipophilic compound. For the molecule `Cc1nc(-c2ccc(-c3ccc(C(=O)Nc4ccc(OCCF)c(N5CCN(C)CC5)c4)cc3)c(C)c2)no1`, the results for the IC50 in data set [1], in data set [2] and in data set [5] were 5 µM, 0.9 µM and 0.01 µM, respectively. The molecule also came in with a logD in data set [3] of 4.91. In data set [4], this molecule showed a Control of 107%. This molecule displayed a pA2 in data set [6] of 8.3. For the same molecule, the logP in data set [7] turned out to be 5.33.

For the molecule `COc1ccc(NC(=O)c2ccc(-c3ccc(-c4nnc(C)o4)cc3C)cc2)cc1N1CCN(C)CC1`, the IC50 is over 1 µM in data set [1], over 1 µM in data set [2] and 0.00093 µM in data set [5]. This molecule also showed a Control in data set [4] of 147%. Also, in data set [6], the pA2 worked out at 9.1.

`Cc1nc(-c2ccc(-c3ccc(C(=O)Nc4ccc(OS(=O)(=O)C(F)(F)F)c(N5CCN(C)CC5)c4)cc3)c(C)c2)no1`: the IC50 in data set [1] is over 10 µM; in data set [2], over 1 µM; in data set [5], 0.7 µM. The molecule further came in with a logD in data set [3] of 5.64. The molecule further displayed a logP in data set [7] of 6.06.

For the molecule `Cc1nnc(-c2ccc(-c3ccc(C(=O)Nc4ccc(O)c(N5CCN(C)CC5)c4)cc3)c(C)c2)o1`, the results for the IC50 in data set [1], in data set [2] and in data set [5] were over 0.1 µM, 4.7 µM and 0.0063 µM, respectively. The molecule also registered a logD in data set [3] of 3.12. Also, the Control in data set [4] was 147%. Further, the pA2 in data set [6] turned out to be 8. This molecule also displayed a logP in data set [7] of 3.54.

Take `COc1ccc(NC(=O)c2ccc(-c3ccc(-c4noc(C)n4)cc3C)cc2)cc1N1CCN(C)CC1` [GR-127935]: the IC50 in data set [1] was determined as 0.425 µM; in data set [2], 1 µM; in data set [5], 0.0016 µM. Besides, the logD in data set [3] was 4.48. In data set [6], the pA2 stood at 9.9. In addition, the logP in data set [7] stood at 4.9.

With `Cc1nc(-c2ccc(-c3ccc(C(=O)Nc4ccc(O)c(N5CCN(C)CC5)c4)cc3)c(C)c2)no1`, the IC50 was over 1 µM in data set [1], over 1 µM in data set [2] and 0.0073 µM in data set [5]. The logD in data set [3] was 3.91. For the same molecule, in data set [4], the Control was 122%. The pA2 in data set [6] is reported as 7.3. The log partition coefficient (logP) in data set [7] was 4.33.

`COc1ccc(NS(=O)(=O)c2ccc(-c3ccc(-c4nnc(C)o4)cc3C)cc2)cc1N1CCN(C)CC1`: the half-maximal inhibitory concentration (IC50) in data set [1] was 0.7 µM; in data set [2] it was over 1 µM; in data set [5], 0.06 µM. This molecule yielded a logD in data set [3] of 3.6. The Control in data set [4] stood at 155%. For the same molecule, in data set [6], the pA2 is listed as 7. This molecule displayed a logP in data set [7] of 4.04.

As to `COc1ccc(NC(=O)c2ccc(-c3ccc(C(N)=O)cc3C)cc2)cc1N1CCN(C)CC1`, the IC50 was 0.057 µM in data set [1], over 1 µM in data set [2] and 0.0013 µM in data set [5]. In data set [3], this molecule had a logD of 3.18. Also, in data set [4], the Control was 162%. In data set [6], this molecule came in with a pA2 of 10. The same molecule displayed a log partition coefficient (logP) in data set [7] of 3.6.

On to `Cc1nc(-c2ccc(-c3ccc(C(=O)N4CCc5cc6c(cc54)C4(CCN(C)CC4)CO6)cc3)c(C)c2)no1` [SB-224289], for which the IC50 in data set [2] came out at 4.7 µM; in data set [5] it was 0.002 µM. For the same molecule, the logD in data set [3] is 4.64. This molecule registered a Control in data set [4] of 134%. Also, in data set [6], the pA2 is reported as 7.4. The molecule further had a logP in data set [7] of 6.29.

As for `COc1ccc(NC(=O)c2ccc(-c3ccc(C(=N)N)cc3C)cc2)cc1N1CCN(C)CC1`, the figures for the IC50 in data set [1], in data set [2] and in data set [5] were 0.023 µM, 0.407 µM and 0.0005 µM, respectively. The molecule further registered a pH-dependent lipophilicity (logD) in data set [3] of -0.35. Moreover, the Control in data set [4] was 155%. The pA2 in data set [6] worked out at 9.6. In data set [7], this molecule returned a logP of 3.61.

With `Cc1nnc(-c2ccc(-c3ccc(C(=O)Nc4ccc(OS(C)(=O)=O)c(N5CCN(C)CC5)c4)cc3)c(C)c2)o1`, the figures for the IC50 in data set [1], in data set [2] and in data set [5] were 7 µM, 3.8 µM and 0.07 µM, respectively. The same molecule showed a log distribution coefficient (logD) in data set [3] of 2.96. The same molecule yielded a Control in data set [4] of 166%. For the same molecule, in data set [6], the pA2 stood at 8.3. For the same molecule, the logP in data set [7] stood at 3.38.

Values taken from ChEMBL document CHEMBL1133697, “New selective and potent 5-HT(1B/1D) antagonists: chemistry and pharmacological evaluation of N-piperazinylphenyl biphenylcarboxamides and biphenylsulfonamides” (J Med Chem, 2000).
